Measured values reported in ChEMBL document CHEMBL3526002, “Tissue distribution and identification of radioactivity components at elimination phase after oral administration of [¹⁴C]CS-1036, an α-amylase inhibitor, to rats” (Drug Metab Dispos, 2013).

Legend:
Parameters in all cases: dose 5 mg/kg, dosed compound name [14C]CS-1036, route oral
Conditions in all cases: in vivo
Kidney [1] = test: Drug uptake in albino F344/DuCrlCrlj rat kidney at 5 mg/kg, po after 4 hrs by liquid scintillation counting; format: ADME, organism-based
Kidney [2] = test: Drug uptake in albino F344/DuCrlCrlj rat kidney at 5 mg/kg, po after 1 hr by liquid scintillation counting; format: ADME, organism-based
[3] = Drug uptake in albino F344/DuCrlCrlj rat bone marrow assessed as ng equivalent of CS-1036 at 5 mg/kg, po after 72 hrs by liquid scintillation counting; format: ADME, organism-based
[4] = Drug uptake in albino F344/DuCrlCrlj rat trachea at 5 mg/kg, po after 4 hrs by liquid scintillation counting; format: ADME, organism-based
[5] = Drug uptake in albino F344/DuCrlCrlj rat testis assessed as ng equivalent of CS-1036 at 5 mg/kg, po after 8 hrs by liquid scintillation counting; format: ADME, organism-based
Liver [6] = test: Drug uptake in albino F344/DuCrlCrlj rat liver assessed as ng equivalent of CS-1036 at 5 mg/kg, po after 4 hrs by liquid scintillation counting; format: ADME, organism-based
Heart = test: Drug uptake in albino F344/DuCrlCrlj rat heart assessed as ng equivalent of CS-1036 at 5 mg/kg, po after 8 hrs by liquid scintillation counting; format: ADME, organism-based
Small intestine [7] = test: Drug uptake in albino F344/DuCrlCrlj rat small intestine assessed as ng equivalent of CS-1036 at 5 mg/kg, po after 24 hrs by liquid scintillation counting; format: ADME, organism-based
Plasma [8] = test: Drug uptake in albino F344/DuCrlCrlj rat plasma assessed as ng equivalent of CS-1036 at 5 mg/kg, po after 24 hrs by liquid scintillation counting; format: ADME, organism-based
Liver [9] = test: Drug uptake in albino F344/DuCrlCrlj rat liver assessed as ng equivalent of CS-1036 at 5 mg/kg, po after 24 hrs by liquid scintillation counting; format: ADME, organism-based
Lung = test: Drug uptake in albino F344/DuCrlCrlj rat lung at 5 mg/kg, po after 336 hrs by liquid scintillation counting; format: ADME, organism-based
[10] = Drug uptake in albino F344/DuCrlCrlj rat skeletal muscle assessed as ng equivalent of CS-1036 at 5 mg/kg, po after 72 hrs by liquid scintillation counting; format: ADME, organism-based, Muscle tissue
Liver [11] = test: Drug uptake in albino F344/DuCrlCrlj rat liver at 5 mg/kg, po after 24 hrs by liquid scintillation counting; format: ADME, organism-based
[12] = Drug uptake in albino F344/DuCrlCrlj rat testis assessed as ng equivalent of CS-1036 at 5 mg/kg, po after 4 hrs by liquid scintillation counting; format: ADME, organism-based
[13] = Drug uptake in albino F344/DuCrlCrlj rat thyroid gland at 5 mg/kg, po after 168 hrs by liquid scintillation counting; format: ADME, organism-based
Zone of skin [14] = test: Drug uptake in albino F344/DuCrlCrlj rat skin assessed as ng equivalent of CS-1036 at 5 mg/kg, po after 336 hrs by liquid scintillation counting; format: ADME, organism-based
[15] = Drug uptake in albino F344/DuCrlCrlj rat eyeball assessed as ng equivalent of CS-1036 at 5 mg/kg, po after 8 hrs by liquid scintillation counting; format: ADME, organism-based
Aorta [16] = test: Drug uptake in albino F344/DuCrlCrlj rat aorta at 5 mg/kg, po after 4 hrs by liquid scintillation counting; format: ADME, organism-based
[17] = Drug uptake in albino F344/DuCrlCrlj rat skeletal muscle at 5 mg/kg, po after 24 hrs by liquid scintillation counting; format: ADME, organism-based, Muscle tissue
Spleen = test: Drug uptake in albino F344/DuCrlCrlj rat spleen at 5 mg/kg, po after 8 hrs by liquid scintillation counting; format: ADME, organism-based
[18] = Drug uptake in albino F344/DuCrlCrlj rat epididymis assessed as ng equivalent of CS-1036 at 5 mg/kg, po after 168 hrs by liquid scintillation counting; format: ADME, organism-based
Thymus = test: Drug uptake in albino F344/DuCrlCrlj rat thymus at 5 mg/kg, po after 168 hrs by liquid scintillation counting; format: ADME, organism-based
[19] = Drug uptake in albino F344/DuCrlCrlj rat epididymis assessed as ng equivalent of CS-1036 at 5 mg/kg, po after 1 hr by liquid scintillation counting; format: ADME, organism-based
Small intestine [20] = test: Drug uptake in albino F344/DuCrlCrlj rat small intestine assessed as ng equivalent of CS-1036 at 5 mg/kg, po after 8 hrs by liquid scintillation counting; format: ADME, organism-based
Zone of skin [21] = test: Drug uptake in albino F344/DuCrlCrlj rat skin assessed as ng equivalent of CS-1036 at 5 mg/kg, po after 1 hr by liquid scintillation counting; format: ADME, organism-based
[22] = Drug uptake in albino F344/DuCrlCrlj rat testis assessed as ng equivalent of CS-1036 at 5 mg/kg, po after 336 hrs by liquid scintillation counting; format: ADME, organism-based
Aorta [23] = test: Drug uptake in albino F344/DuCrlCrlj rat aorta at 5 mg/kg, po after 336 hrs by liquid scintillation counting; format: ADME, organism-based
Stomach = test: Drug uptake in albino F344/DuCrlCrlj rat stomach at 5 mg/kg, po after 1 hr by liquid scintillation counting; format: ADME, organism-based
[24] = Drug uptake in albino F344/DuCrlCrlj rat testis at 5 mg/kg, po after 336 hrs by liquid scintillation counting; format: ADME, organism-based
Adrenal gland [25] = test: Drug uptake in albino F344/DuCrlCrlj rat adrenal gland at 5 mg/kg, po after 1 hr by liquid scintillation counting; format: ADME, organism-based
[26] = Drug uptake in albino F344/DuCrlCrlj rat urinary bladder assessed as ng equivalent of CS-1036 at 5 mg/kg, po after 1 hr by liquid scintillation counting; format: ADME, organism-based
Adrenal gland [27] = test: Drug uptake in albino F344/DuCrlCrlj rat adrenal gland at 5 mg/kg, po after 8 hrs by liquid scintillation counting; format: ADME, organism-based
Cerebrum [28] = test: Drug uptake in albino F344/DuCrlCrlj rat cerebrum at 5 mg/kg, po after 1 hr by liquid scintillation counting; format: ADME, organism-based
In short: (§1)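 Single oral [14C]CS-1036 at 5 mg/kg was given to male rats (159–167 g; n = 3). Cerebrum was collected after aortic bleeding at 1, 4, 8, 24, 72, 168 or 336 h, weighed, and homogenized in 2 volumes of saline. A 0.5 ml aliquot was solubilized in Soluene-350 and counted by LSC with external-standard correction. Results are in ng equivalent/g tissue from specific activity and sample weight.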

Adrenal gland [29] = test: Drug uptake in albino F344/DuCrlCrlj rat adrenal gland assessed as ng equivalent of CS-1036 at 5 mg/kg, po after 336 hrs by liquid scintillation counting; format: ADME, organism-based
[30] = Drug uptake in albino F344/DuCrlCrlj rat bone marrow at 5 mg/kg, po after 72 hrs by liquid scintillation counting; format: ADME, organism-based
Cerebrum [31] = test: Drug uptake in albino F344/DuCrlCrlj rat cerebrum at 5 mg/kg, po after 24 hrs by liquid scintillation counting; format: ADME, organism-based; in short: as §1
Small intestine [32] = test: Drug uptake in albino F344/DuCrlCrlj rat small intestine at 5 mg/kg, po after 72 hrs by liquid scintillation counting; format: ADME, organism-based
Plasma [33] = test: Drug uptake in albino F344/DuCrlCrlj rat plasma assessed as ng equivalent of CS-1036 at 5 mg/kg, po after 1 hr by liquid scintillation counting; format: ADME, organism-based

Radiolabel recovery (Kidney [1]): 383 ngequiv/g
Radiolabel recovery (Kidney [2]): 520 ngequiv/g
Radiolabel recovery [3]: 18.1 ngequiv/g
Radiolabel recovery [4]: 31.1 ngequiv/g
Radiolabel recovery [5]: 24.1 ngequiv/g
Radiolabel recovery (Liver [6]): 93 ngequiv/g
Radiolabel recovery (Heart): 8.3 ngequiv/g
Radiolabel recovery (Small intestine [7]): 7.5 ngequiv/g
Radiolabel recovery (Plasma [8]): 6.1 ngequiv/ml
Radiolabel recovery (Liver [9]): 37 ngequiv/g
Radiolabel recovery (Lung): 8.43 ngequiv/g
Radiolabel recovery [10]: 9.2 ngequiv/g
Radiolabel recovery (Liver [11]): 266 ngequiv/g
Radiolabel recovery [12]: 5.3 ngequiv/g
Radiolabel recovery [13]: 33.7 ngequiv/g
Radiolabel recovery (Zone of skin [14]): 16.4 ngequiv/g
Radiolabel recovery [15]: 18.9 ngequiv/g
Radiolabel recovery (Aorta [16]): 23.9 ngequiv/g
Radiolabel recovery [17]: 34.4 ngequiv/g
Radiolabel recovery (Spleen): 84.8 ngequiv/g
Radiolabel recovery [18]: 8.2 ngequiv/g
Radiolabel recovery (Thymus): 12 ngequiv/g
Radiolabel recovery [19]: 2.8 ngequiv/g
Radiolabel recovery (Small intestine [20]): 36 ngequiv/g
Radiolabel recovery (Zone of skin [21]): 2.2 ngequiv/g
Radiolabel recovery [22]: 2.06 ngequiv/g
Radiolabel recovery (Aorta [23]): 11 ngequiv/g
Radiolabel recovery (Stomach): 1670 ngequiv/g
Radiolabel recovery [24]: 6.02 ngequiv/g
Radiolabel recovery (Adrenal gland [25]): 32.2 ngequiv/g
Radiolabel recovery [26]: 520 ngequiv/g
Radiolabel recovery (Adrenal gland [27]): 66.1 ngequiv/g
Radiolabel recovery (Cerebrum [28]): 8.81 ngequiv/g
Radiolabel recovery (Adrenal gland [29]): 8.2 ngequiv/g
Radiolabel recovery [30]: 98.9 ngequiv/g
Radiolabel recovery (Cerebrum [31]): 19.3 ngequiv/g
Radiolabel recovery (Small intestine [32]): 41.3 ngequiv/g
Radiolabel recovery (Plasma [33]): 12.7 ngequiv/ml
Structure (SMILES): C[C@H]1O[C@@H](O[C@H]2[C@H](O)[C@@H](O)[C@@H](O[14C@H]3[14C@H](O)[14CH2]N[14C@@H]3[14CH2]O)O[C@@H]2CO)[C@H](O)[C@@H](O)[C@@H]1O
